Experimental data published in PMC7951180 (Nature cell biology, 2020).

Tests used:
Dmd C3333Y mice [1] = assay: Echocardiography; format: in vivo, mouse; details: 4 to 24 weeks of age, AGR mimics 10 mg/kg subQ every three days, Nifenazone 10 mg/kg i.p. daily, n=5
Outline: (§1)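 Male and female Dmd WT and Dmd C3333Y mice were dosed from 4 weeks to 16 or 24 weeks of age. […] Groups were randomised by age and sex. Left ventricular values or cardiac fibrotic area percentage are reported as mean±SD, n=5/group, one-way ANOVA.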

Dmd C3333Y mice [2] = assay: IF staining of DMD and Ub-DMD; format: in vivo, mouse; details: Dmd C3333Y mice QUA, AGR mimics 10 mg/kg subQ every three days, Nifenazone 10 mg/kg i.p. daily, n=5
Outline: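 Quadriceps sections from Dmd WT and Dmd C3333Y mice on control or test mimics, vehicle, or daily i.p. drug were immunostained for DMD and Ub-DMD (Lys3584). Intensity was quantified from average staining intensity and percentage of positively stained cells. Mean±SD, n=5 animals/group, one-way ANOVA.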

Dmd C3333Y mice [3] = assay: Forelimb grip strength test of treated Dmd C3333Y mice; format: in vivo, mouse; details: AGR mimics 10 mg/kg subQ every three days, Nifenazone 10 mg/kg i.p. daily
mdx mice = assay: IF staining of DMD and Ub-DMD in QUA of mdx mice with PPMO23 exon skipping; format: in vivo, mouse; details: PPMO23 15 mg/kg i.v. biweekly alone, or with AGR-H19 10 mg/kg s.q. every three days or Nifenazone 10 mg/kg i.p. daily; 4 to 24 weeks of age; n=5
Outline: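 Controls were male C57BL/10J mice on scramble RNA plus vehicle, and mdx mice on scramble. Quadriceps were immunostained for DMD and Ub-DMD, and intensity was scored as average intensity × percentage positive cells. Mean±SD, n=5/condition, one-way ANOVA.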

Dmd C3333Y mice [4] = assay: Fibrotic area in the heart of treated Dmd C3333Y mice; format: in vivo, mouse; details: 4 to 24 weeks of age, AGR mimics 10 mg/kg subQ every three days, Nifenazone 10 mg/kg i.p. daily, n=5
Outline: as §1

hiPS-SkMCs [5] = assay: IF staining / IB of DMD and Ub-DMD; format: cell-based, human; details: iPS-SkMCs and iPS-CMs derived from BMD patients; Nifenazone 10 μM, 72 hours
Outline: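 Skeletal muscle cells came from iPSCs reprogrammed from fibroblasts of a healthy donor (GM09503) and four BMD donors (GM04981, GM02298, GM05089, GM04569). iPSCs were kept feeder-free on Matrigel in mTeSR1. For IF, myoblasts on collagen I-coated coverslips grew to confluence, then spent 4 days in myotube medium before 4% paraformaldehyde fixation. IF intensity combined average staining and percentage of positive cells; n=5 independent experiments, two-way ANOVA. Immunoblots were repeated twice.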

TRIM63 = TRIM63 (Homo sapiens, UniProt Q969Q1); assay: Screen of small molecule inhibitors targeting TRIM63; format: biochemical; details: library of 2027 bioactive compounds; Ub-DMD (Lys3584) antibody, OD450
Chain of TRIM63 (Q969Q1 whole entry): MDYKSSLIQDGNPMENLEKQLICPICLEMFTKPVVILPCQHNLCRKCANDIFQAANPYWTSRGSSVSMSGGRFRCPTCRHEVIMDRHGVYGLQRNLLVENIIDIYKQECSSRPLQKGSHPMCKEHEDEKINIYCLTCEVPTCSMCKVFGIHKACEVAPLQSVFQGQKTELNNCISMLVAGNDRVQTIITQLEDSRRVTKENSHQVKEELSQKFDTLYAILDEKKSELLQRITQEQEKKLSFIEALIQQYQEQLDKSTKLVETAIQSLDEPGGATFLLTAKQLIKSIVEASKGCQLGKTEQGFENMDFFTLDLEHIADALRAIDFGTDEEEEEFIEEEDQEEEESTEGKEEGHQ
Outline: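 The library screen measured DMD poly-ubiquitination by sandwich ELISA, with His6-TUBE capture and Ub-DMD (Lys3584) antibody detection read at OD450. Background-subtracted mean absorbance per compound was normalised to DMSO-treated samples and expressed as log2 fold change.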

Blood biochemistry = format: in vivo, mouse; details: Dmd C3333Y mice from 4 weeks of age; AGR mimics 10 mg/kg subQ every three days; Nifenazone 10 mg/kg i.p. daily
hiPS-SkMCs [6] = assay: Immunoprecipitation and immunoblotting in hiPS-SkMCs; format: cell-based, human; details: IB; for Ub-DMD in K3584R mutant knockin BMD iPS-SkMCs: GM04981 K3584R
Body weight measurement = format: in vivo, mouse; details: Dmd C3333Y mice from 4 weeks of age; AGR mimics 10 mg/kg subQ every three days; Nifenazone 10 mg/kg i.p. daily
Outline: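 Weighed weekly in male Dmd WT (scramble- or vehicle-treated) and Dmd C3333Y mice during dosing from 4 weeks of age, to 16 weeks for the i.p. drug arm. AGR-Scr and AGR-H19 mut served as control mimics. Mean±SD, n=5 mice/group, two-way ANOVA.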

indicated genes = assay: RT-qPCR of indicated genes and microRNAs; details: Dmd C3333Y QUA; 10 mg/kg subQ every three days
[7] = Serum IGF1 and IGF2 concentration; format: in vivo, mouse; details: Dmd C3333Y mice; 10 mg/kg subQ every three days
Outline: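 Serum IGF1 and IGF2 were measured in Dmd WT and Dmd C3333Y mice under the treatment arms. AGR mimics were dosed from 4 weeks of age to 16 or 24 weeks. Mean±SD, n=5 mice/group, one-way ANOVA.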

Pharmacokinetics = format: in vivo, mouse; details: biotin-labeled, 10 mg/kg single dose, wild type C57BL/6 mice, 3–72 hours; dot-blot, n=5 animals per time point
Outline: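 A single 10 mg/kg dose of biotinylated H19 mimic (i.p. or subQ) or AGR-H19 (subQ) was given to wild type C57BL/6 mice. Muscle, heart, liver, kidney and lung were taken at 3, 12, 24, 48 or 72 h. Small RNA was dot-blotted against a 2-fold standard series of 1 μg–1 pg and detected with streptavidin-HRP. Levels are given as ng/g tissue, with PK parameters from nonlinear regression. n=5/time point.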

| Inhibition of the enzymatic activities of TRIM63 in vitro (screen) (TRIM63) | Compound | Heart function (left ventricular ejection fraction and fraction shortening) (Dmd C3333Y mice [1]) | Dystrophin level in skeletal muscle (Dmd C3333Y mice [2]) | Ub-DMD level in skeletal muscle (Dmd C3333Y mice [2]) | Muscle strength (Dmd C3333Y mice [3]) | Dystrophin protein in skeletal muscle of mdx mice (mdx mice) | Ub-DMD (poly-Ub) in skeletal muscle of mdx mice (mdx mice) | Fibrotic area in the heart (Dmd C3333Y mice [4]) | Dystrophin protein stability (hiPS-SkMCs [5]) | Status of Ub-DMD (Lys3584) (hiPS-SkMCs [5]) | Liver or kidney function (Blood biochemistry) | Ub-DMD in K3584R mutant knockin BMD iPS-SkMCs (hiPS-SkMCs [6]) | Ub-DMD in hiPS-SkMCs upon NIF treatment (hiPS-SkMCs [6]; vehicle or NIF) | Body weight (Body weight measurement) | Expression status of microRNAs tested (indicated genes) | Serum IGF1/IGF2 [7] | Amount in skeletal and cardiac muscles after dosing (Pharmacokinetics) |
| --- | --- | --- | --- | --- | --- | --- | --- | --- | --- | --- | --- | --- | --- | --- | --- | --- | --- |
| effective inhibition | Cc1c(NC(=O)c2cccnc2)c(=O)n(-c2ccccc2)n1C [Nifenazone] | improved | restored | decreased | significantly improved | significantly increased | reduced | reduced | stabilized dystrophin | attenuated | minimally affected | minimally affected | inhibited | minimally affected | – | – | – |
| – | N-terminal-ELTNEIPAELTNEIPA-Linker-5'-[2’-F-C][2’-F-U][2’-F-C][2’-F-U][2’-F-U][2’-F-U][2’-F-G][2’-F-U][2’-F-U][2’-F-U][2’-F-C][2’-F-U][2’-F-G][2’-F-A][2’-F-G][2’-F-C][2’-F-U][2’-F-U][2’-F-U][2’-F-C][2’-F-C][2’-F-U][2’-F-G][2’-F-U][2’-F-C][2’-F-U][2’-F-U][2’-F-U][2’-F-C][2’-F-C]-3' [AGR-H19] | increased | elevated | reduced | improved | significantly increased | reduced | reduced | – | – | minimal effects | minimally affected | – | minimal effects | minimal effects | minimal effects | substantial amount |
| – | RXRRBRRXRRBRXB [PPMO23] | – | – | – | – | partially restored | robust | – | – | – | – | – | – | – | – | – | – |
